One series deals with PffabI(A217V)^Dd2. Briefly: Drug susceptibility assay, transgenic line. Format: cell-based, P. falciparum. As to conditions: Plasmodium falciparum.
Another series deals with PbΔfabI. Briefly: Ex vivo drug susceptibility assay, P. berghei asexual blood stages. Format: cell-based. As to conditions: Plasmodium berghei.
The subject of series [1] is P. berghei (KBG-173 line). It counts as in vivo. As to conditions: for parasitemia on day 6 post-infection: three days twice-daily divided dose.
For another series, the system named is recombinant PfFabI A217V. As to conditions: recombinant PfFabI A217V versus wild type; ref Kapoor et al., 2004; cited from earlier work.
A further series deals with 3D7^attB. In words: Drug susceptibility assay, parental line. Format: cell-based, P. falciparum. As to conditions: Plasmodium falciparum.
The test system of a further series is PffabI(A217V)^3D7. In words: Drug susceptibility assay, transgenic line. It counts as cell-based, P. falciparum. As to conditions: Plasmodium falciparum.
The next series concerns P. berghei. As to conditions: SC, 3 mg/kg/day, four days; ref Surolia and Surolia, 2001; cited from earlier work.
In the next series the test system is P. falciparum 3D7. It counts as cell-based. As to conditions: Plasmodium falciparum, 3D7, read-out: mean IC50.
The next series has as its system PbfabI^Rec. In words: Ex vivo drug susceptibility assay, P. berghei asexual blood stages. As to conditions: Plasmodium berghei. It counts as cell-based. In short, it runs like this:
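Ex vivo growth of P. berghei asexual blood-stage parasites exposed to the test compound was measured by [³H]-hypoxanthine assay. IC50 was calculated by linear regression. Each compound was tested in duplicate on at least two separate occasions.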

For a further series, the system named is PfΔfabI^2. Briefly: Drug susceptibility assay, pffabI knockout clone. As to conditions: Plasmodium falciparum, read-out: IC50 (mean ± SEM). Format: cell-based, P. falciparum.
Another series has as its system PfΔfabI^1. In words: Drug susceptibility assay, pffabI knockout clone. Format: cell-based, P. falciparum. As to conditions: Plasmodium falciparum, read-out: IC50 (mean ± SEM).
For the next series, the system named is P. falciparum Dd2. It counts as cell-based. As to conditions: Plasmodium falciparum, DD2, read-out: mean IC50.
Another series has as its system ANKA. Briefly: Ex vivo drug susceptibility assay, P. berghei asexual blood stages. It counts as cell-based. As to conditions: Plasmodium berghei.
In the next series the test system is Dd2^attB. In words: Drug susceptibility assay, parental line. Format: cell-based, P. falciparum. As to conditions: Plasmodium falciparum.
The next series relates to PffabI(WT)^3D7. Briefly: Drug susceptibility assay, transgenic line. It counts as cell-based, P. falciparum. As to conditions: Plasmodium falciparum.
For the next series, the system named is PffabI(WT)^Dd2. Briefly: Drug susceptibility assay, transgenic line. Format: cell-based, P. falciparum. As to conditions: Plasmodium falciparum.

SMILES strings stand for the structures. Read-outs that look alike come from different tables or passages of the source.

For the compound `Oc1cc(Cl)ccc1Oc1ccc(Cl)cc1Cl` [triclosan, 5-chloro-2-(2,4-dichlorophenoxy)phenol], the concentration for half-maximal inhibition (IC50) came out at […] in the series with PffabI(A217V)^Dd2 (DD2, read-out: IC50 (mean±SEM)); 1400 ± 100 nM with PbΔfabI (read-out: IC50 (means±SEM)); […] with 3D7^attB (3D7, read-out: IC50 (mean±SEM)); […] in the series with PffabI(A217V)^3D7 (3D7, read-out: IC50 (mean±SEM)); 1800 nM with P. falciparum 3D7; 1500 ± 200 nM with PbfabI^Rec (read-out: IC50 (means±SEM)). In addition, the half-maximal inhibitory concentration (IC50) was determined as 2400 ± 300 nM in the series on PfΔfabI^2; 2200 ± 200 nM with PfΔfabI^1; […] with P. falciparum Dd2; […] in the series with ANKA (read-out: IC50 (means±SEM)); […] with Dd2^attB (DD2, read-out: IC50 (mean±SEM)); […] in the series on PffabI(WT)^3D7 (3D7, read-out: IC50 (mean±SEM)). For the same compound, in the series on PffabI(WT)^Dd2 (DD2, read-out: IC50 (mean±SEM)), the IC50 is […]. In addition, the concentration for an effect of 90% (IC90) in the series on PffabI(A217V)^Dd2 (DD2, read-out: IC90 (mean±SEM)) was […]; in the series on 3D7^attB (3D7, read-out: IC90 (mean±SEM)), 4800 ± 600 nM; in the series on PffabI(A217V)^3D7 (3D7, read-out: IC90 (mean±SEM)), […]; in the series on Dd2^attB (DD2, read-out: IC90 (mean±SEM)) it was […]; with PffabI(WT)^3D7 (3D7, read-out: IC90 (mean±SEM)) it was […]; in the series on PffabI(WT)^Dd2 (DD2, read-out: IC90 (mean±SEM)), […]. For the same compound, in series [1] (PO or SC, doses higher than 128 mg/kg/day), the “parasitemia at doses above 128 mg/kg/day” value is “failed to further suppress the parasitemias”. Moreover, the survival times entry in series [1] (PO, 64 mg/kg/day) is “slight extension in survival times”. Besides, the “survival rate at day 31” value was 30% in [1] (PO, 128 mg/kg/day) and 30% in series [1] (PO, 256 mg/kg/day). The “parasitemia on day 6 post-infection” value in [1] (PO, 128 mg/kg/day, placebo control 61%) is 27%; in series [1] (SC, 128 mg/kg/day, placebo control 57%), 13%. Also, in series [1] (PO, 512 mg/kg/day), the “mortality / overall survival (toxicity)” value is “some early mortality and decreased overall survival rates”. The survival in series [1] (SC route, 16 to 512 mg/kg/day) is given as at most 50%. Also, the “decrease in binding affinity conferred by A217V mutation” value with recombinant PfFabI A217V is […]. In addition, in the series on P. berghei, the “suppression of P. berghei parasitemia” value is reported as 75%.

Regarding `CCN(CC)CCCC(C)Nc1ccnc2cc(Cl)ccc12` (centres unmarked) [chloroquine], the IC50 in the series on PbΔfabI is 11 ± 0.1 nM; in the series with PbfabI^Rec, 13 ± 0.6 nM; in the series with ANKA, 10.4 ± 0.3 nM.

By IC50 is commonly meant the concentration at which inhibition is half-maximal. As usually defined, the IC90 is the concentration at which the effect reaches the 90% level.
